Assay results: the M2OR odorant receptor database
Changes are numbered by the printed parent chain.

Key:
Conditions in all cases: stereoisomer not certain
OR5AC2 (Homo sapiens) = biological target: T1, OR5AC2 (Homo sapiens) (UniProt Q9NZP5)
T1 sequence (whole entry): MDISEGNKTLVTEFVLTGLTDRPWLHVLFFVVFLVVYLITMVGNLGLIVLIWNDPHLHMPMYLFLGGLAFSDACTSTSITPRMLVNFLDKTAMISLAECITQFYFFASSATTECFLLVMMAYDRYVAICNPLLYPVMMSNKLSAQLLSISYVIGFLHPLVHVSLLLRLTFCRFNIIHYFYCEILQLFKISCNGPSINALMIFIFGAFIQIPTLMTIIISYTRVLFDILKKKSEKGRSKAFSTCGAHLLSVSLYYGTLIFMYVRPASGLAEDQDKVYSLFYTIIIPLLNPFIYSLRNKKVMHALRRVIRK
Outline: (§1)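 Assay methods differ from source to source, frequently being transient luciferase assays in mammalian cell lines. For each receptor–molecule pair, the label responsive (active) applies when the original authors judged the measured signal statistically different from baseline, and non-responsive (inactive) applies otherwise.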

OR52N4 (Homo sapiens) = biological target: T2, OR52N4 (Homo sapiens) (UniProt Q8NGI2)
T2 sequence (whole entry): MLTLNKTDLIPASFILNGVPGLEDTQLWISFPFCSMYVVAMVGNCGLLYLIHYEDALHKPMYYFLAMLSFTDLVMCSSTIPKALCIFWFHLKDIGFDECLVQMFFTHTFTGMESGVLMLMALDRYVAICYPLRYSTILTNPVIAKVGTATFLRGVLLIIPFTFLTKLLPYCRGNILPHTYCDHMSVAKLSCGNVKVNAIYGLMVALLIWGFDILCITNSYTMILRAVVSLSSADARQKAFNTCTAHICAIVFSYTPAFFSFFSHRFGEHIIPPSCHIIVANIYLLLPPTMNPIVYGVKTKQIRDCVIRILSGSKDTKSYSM
Outline: as §1

OR52N5 (Homo sapiens) = biological target: T3, OR52N5 (Homo sapiens) (UniProt Q8NH56)
T3 sequence (whole entry): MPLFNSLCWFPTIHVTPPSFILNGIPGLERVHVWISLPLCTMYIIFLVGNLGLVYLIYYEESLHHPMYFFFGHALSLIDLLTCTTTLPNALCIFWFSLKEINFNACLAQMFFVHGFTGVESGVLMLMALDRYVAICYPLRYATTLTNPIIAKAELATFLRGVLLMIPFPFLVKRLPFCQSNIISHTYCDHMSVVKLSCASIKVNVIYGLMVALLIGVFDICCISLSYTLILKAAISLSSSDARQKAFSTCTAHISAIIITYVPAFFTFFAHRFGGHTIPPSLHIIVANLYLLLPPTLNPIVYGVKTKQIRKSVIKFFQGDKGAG
Outline: as §1

OR52R1 (Homo sapiens) = biological target: T4, OR52R1 (Homo sapiens) (UniProt Q8NGF1)
T4 sequence (whole entry): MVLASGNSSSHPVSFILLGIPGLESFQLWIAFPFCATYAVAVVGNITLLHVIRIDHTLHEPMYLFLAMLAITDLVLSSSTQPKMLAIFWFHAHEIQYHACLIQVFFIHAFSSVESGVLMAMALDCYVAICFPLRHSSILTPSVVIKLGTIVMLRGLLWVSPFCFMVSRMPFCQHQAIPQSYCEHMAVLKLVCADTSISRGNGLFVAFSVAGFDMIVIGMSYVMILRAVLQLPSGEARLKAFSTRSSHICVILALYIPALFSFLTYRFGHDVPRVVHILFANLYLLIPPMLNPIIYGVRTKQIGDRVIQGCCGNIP
Outline: as §1

OR52W1 (Homo sapiens) = biological target: T5, OR52W1 (Homo sapiens) (UniProt Q6IF63)
T5 sequence (whole entry): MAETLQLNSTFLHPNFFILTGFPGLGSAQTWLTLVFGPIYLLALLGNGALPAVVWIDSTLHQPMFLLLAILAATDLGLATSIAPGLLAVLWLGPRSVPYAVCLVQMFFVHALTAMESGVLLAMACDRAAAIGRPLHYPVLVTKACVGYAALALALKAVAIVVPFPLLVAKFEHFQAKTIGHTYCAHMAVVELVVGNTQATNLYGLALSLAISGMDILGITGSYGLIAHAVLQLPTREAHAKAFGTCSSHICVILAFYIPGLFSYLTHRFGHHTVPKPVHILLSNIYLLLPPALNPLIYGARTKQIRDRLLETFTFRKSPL
Outline: as §1

OR56A1 (Homo sapiens) = biological target: T6, OR56A1 (Homo sapiens) (UniProt Q8NGH5)
T6 sequence (whole entry): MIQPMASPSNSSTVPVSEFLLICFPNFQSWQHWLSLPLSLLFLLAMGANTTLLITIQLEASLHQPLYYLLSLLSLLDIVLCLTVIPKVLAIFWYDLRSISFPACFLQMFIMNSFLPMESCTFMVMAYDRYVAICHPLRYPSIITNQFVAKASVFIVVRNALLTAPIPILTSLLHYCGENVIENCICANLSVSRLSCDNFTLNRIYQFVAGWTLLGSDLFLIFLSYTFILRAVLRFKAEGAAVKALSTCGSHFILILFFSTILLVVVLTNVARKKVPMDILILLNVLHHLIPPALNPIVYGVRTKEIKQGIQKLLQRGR
Outline: as §1

OR56A3 (Homo sapiens) = biological target: T7, OR56A3 (Homo sapiens) (UniProt Q8NH54)
T7 sequence (whole entry): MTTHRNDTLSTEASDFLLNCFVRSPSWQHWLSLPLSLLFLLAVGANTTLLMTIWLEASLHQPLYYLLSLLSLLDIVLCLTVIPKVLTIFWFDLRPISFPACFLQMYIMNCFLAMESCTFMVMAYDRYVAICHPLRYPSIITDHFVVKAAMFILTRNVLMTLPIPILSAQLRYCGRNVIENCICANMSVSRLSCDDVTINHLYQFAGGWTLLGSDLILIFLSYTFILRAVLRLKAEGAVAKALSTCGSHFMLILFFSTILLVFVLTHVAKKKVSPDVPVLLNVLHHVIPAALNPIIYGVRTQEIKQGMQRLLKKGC
Outline: as §1

OR56A5 (Homo sapiens) = biological target: T8, OR56A5 (Homo sapiens) (UniProt P0C7T3)
T8 sequence (whole entry): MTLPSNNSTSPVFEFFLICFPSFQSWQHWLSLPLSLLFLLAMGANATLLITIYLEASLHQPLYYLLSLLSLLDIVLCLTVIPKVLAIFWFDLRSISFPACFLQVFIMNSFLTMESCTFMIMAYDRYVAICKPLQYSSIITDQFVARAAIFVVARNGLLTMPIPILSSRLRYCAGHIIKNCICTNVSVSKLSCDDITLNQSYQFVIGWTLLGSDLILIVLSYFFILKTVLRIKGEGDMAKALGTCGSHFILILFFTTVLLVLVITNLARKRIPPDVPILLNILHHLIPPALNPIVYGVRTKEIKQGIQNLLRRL
Outline: as §1

OR56B1 (Homo sapiens) = biological target: T9, OR56B1 (Homo sapiens) (UniProt Q8NGI3)
T9 sequence (whole entry): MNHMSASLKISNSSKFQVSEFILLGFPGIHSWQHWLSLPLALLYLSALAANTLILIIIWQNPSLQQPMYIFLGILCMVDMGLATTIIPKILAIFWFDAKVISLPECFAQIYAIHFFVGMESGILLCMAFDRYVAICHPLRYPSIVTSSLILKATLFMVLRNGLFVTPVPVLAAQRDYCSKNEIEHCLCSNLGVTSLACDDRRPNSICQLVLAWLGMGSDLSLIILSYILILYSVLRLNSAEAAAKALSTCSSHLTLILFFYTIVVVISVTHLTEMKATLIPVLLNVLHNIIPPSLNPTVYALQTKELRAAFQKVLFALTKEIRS
Outline: as §1

OR56B4 (Homo sapiens) = biological target: T10, OR56B4 (Homo sapiens) (UniProt Q8NH76)
T10 sequence (whole entry): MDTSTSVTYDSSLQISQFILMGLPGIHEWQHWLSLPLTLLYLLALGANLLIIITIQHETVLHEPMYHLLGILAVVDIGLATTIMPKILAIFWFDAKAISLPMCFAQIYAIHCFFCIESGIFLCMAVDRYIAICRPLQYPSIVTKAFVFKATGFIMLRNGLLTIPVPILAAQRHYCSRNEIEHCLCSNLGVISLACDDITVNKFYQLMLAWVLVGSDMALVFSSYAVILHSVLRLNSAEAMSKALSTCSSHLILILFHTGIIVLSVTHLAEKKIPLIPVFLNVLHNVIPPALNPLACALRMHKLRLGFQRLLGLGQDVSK
Outline: as §1

OR5A1 (Homo sapiens) = biological target: T11, OR5A1 (Homo sapiens) (UniProt Q8NGJ0)
T11 sequence (whole entry): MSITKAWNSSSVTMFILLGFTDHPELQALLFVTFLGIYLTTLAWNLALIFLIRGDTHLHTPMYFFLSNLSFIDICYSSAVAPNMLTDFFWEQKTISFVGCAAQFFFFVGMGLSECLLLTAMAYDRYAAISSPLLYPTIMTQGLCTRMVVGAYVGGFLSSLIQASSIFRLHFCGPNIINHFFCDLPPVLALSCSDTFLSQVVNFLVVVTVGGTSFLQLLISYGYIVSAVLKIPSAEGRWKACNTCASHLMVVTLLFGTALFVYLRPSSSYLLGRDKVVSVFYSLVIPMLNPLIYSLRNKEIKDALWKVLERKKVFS
Outline: as §1

OR5A1 D183N = test system: T12, OR5A1 D183N
T12 sequence (whole entry): T11 sequence (whole entry) with D183N
Outline: as §1

OR5A2 (Homo sapiens) = biological target: T13, OR5A2 (Homo sapiens) (UniProt Q8NGI9)
T13 sequence (whole entry): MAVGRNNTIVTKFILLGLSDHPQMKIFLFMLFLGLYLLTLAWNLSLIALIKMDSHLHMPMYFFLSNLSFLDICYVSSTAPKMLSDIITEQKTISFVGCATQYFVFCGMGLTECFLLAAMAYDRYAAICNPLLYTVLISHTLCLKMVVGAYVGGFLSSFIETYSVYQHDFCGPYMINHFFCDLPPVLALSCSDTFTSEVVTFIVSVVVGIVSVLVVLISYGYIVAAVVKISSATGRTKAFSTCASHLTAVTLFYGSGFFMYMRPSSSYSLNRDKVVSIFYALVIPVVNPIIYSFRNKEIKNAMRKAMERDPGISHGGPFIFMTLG
Outline: as §1

OR5AK2 (Homo sapiens) = biological target: T14, OR5AK2 (Homo sapiens) (UniProt Q8NH90)
T14 sequence (whole entry): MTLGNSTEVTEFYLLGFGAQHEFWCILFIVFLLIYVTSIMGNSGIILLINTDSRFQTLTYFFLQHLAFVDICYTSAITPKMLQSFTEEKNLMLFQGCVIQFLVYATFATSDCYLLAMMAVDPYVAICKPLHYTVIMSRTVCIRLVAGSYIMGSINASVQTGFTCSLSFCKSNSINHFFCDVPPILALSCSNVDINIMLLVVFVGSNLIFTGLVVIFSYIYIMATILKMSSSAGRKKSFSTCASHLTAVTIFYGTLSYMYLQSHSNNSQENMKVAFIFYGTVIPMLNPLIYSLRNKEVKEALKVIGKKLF
Outline: as §1

OR5AN1 (Homo sapiens) = biological target: T15, OR5AN1 (Homo sapiens) (UniProt Q8NGI8)
T15 sequence (whole entry): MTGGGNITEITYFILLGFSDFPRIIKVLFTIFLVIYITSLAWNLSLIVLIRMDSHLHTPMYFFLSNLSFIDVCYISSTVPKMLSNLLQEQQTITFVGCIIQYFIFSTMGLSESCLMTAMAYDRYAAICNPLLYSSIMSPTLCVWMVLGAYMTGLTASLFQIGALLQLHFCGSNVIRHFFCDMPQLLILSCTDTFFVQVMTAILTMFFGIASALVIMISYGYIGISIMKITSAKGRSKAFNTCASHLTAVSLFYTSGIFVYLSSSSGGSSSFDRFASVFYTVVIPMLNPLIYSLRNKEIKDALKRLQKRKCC
Outline: as §1

OR5AP2 (Homo sapiens) = biological target: T16, OR5AP2 (Homo sapiens) (UniProt Q8NGF4)
T16 sequence (whole entry): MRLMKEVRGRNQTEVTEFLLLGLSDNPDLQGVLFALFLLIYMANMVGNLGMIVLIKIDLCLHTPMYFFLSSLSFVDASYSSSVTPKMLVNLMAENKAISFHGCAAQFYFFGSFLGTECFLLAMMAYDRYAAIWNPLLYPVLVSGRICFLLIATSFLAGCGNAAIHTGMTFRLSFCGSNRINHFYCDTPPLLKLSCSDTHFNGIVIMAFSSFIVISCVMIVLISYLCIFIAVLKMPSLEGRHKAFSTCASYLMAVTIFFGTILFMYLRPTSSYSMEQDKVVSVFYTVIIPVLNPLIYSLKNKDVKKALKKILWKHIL
Outline: as §1

Measured: odorant receptor agonist call

CC1CC(C)(c2ccccc2)CO1 (centres undefined)
inactive: OR5AC2 (Homo sapiens)

Cc1ccc(C(C)C)cc1O
inactive: OR5AC2 (Homo sapiens)

CCC1OC(C)=C(O)C1=O (centres undefined)
inactive: OR52N4 (Homo sapiens) | OR52N5 (Homo sapiens) | OR52R1 (Homo sapiens) | OR52W1 (Homo sapiens) | OR56A1 (Homo sapiens) | OR56A3 (Homo sapiens) | OR56A5 (Homo sapiens) | OR56B1 (Homo sapiens) | OR56B4 (Homo sapiens) | OR5A1 (Homo sapiens) | OR5A1 D183N | OR5A2 (Homo sapiens) | OR5AC2 (Homo sapiens) | OR5AK2 (Homo sapiens) | OR5AN1 (Homo sapiens) | OR5AP2 (Homo sapiens)

CC1=C(O)C(=O)OC1C (centres undefined)
inactive: OR52N4 (Homo sapiens) | OR52N5 (Homo sapiens) | OR52R1 (Homo sapiens) | OR52W1 (Homo sapiens) | OR56A1 (Homo sapiens) | OR56A3 (Homo sapiens) | OR56A5 (Homo sapiens) | OR56B1 (Homo sapiens) | OR56B4 (Homo sapiens) | OR5A1 (Homo sapiens) | OR5A1 D183N | OR5A2 (Homo sapiens) | OR5AC2 (Homo sapiens) | OR5AK2 (Homo sapiens) | OR5AN1 (Homo sapiens) | OR5AP2 (Homo sapiens)
